Test results as given in ChEMBL document CHEMBL1123437, “Isozyme-specific enzyme inhibitors. 12. C- and N-methylmethionines as substrates and inhibitors of methionine adenosyltransferases of normal and hepatoma rat tissues” (J Med Chem, 1986).

Columns and labels:
[1] = target: S-adenosylmethionine synthetase (MAT 1 and MAT 2) (Rattus norvegicus, UniProt P13444+P18298); test: Competitive inhibitory activity against methionine adenosyltransferase; assay type: protein assay
In short: (§1)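 Rat kidney M-2 or Novikoff hepatoma M-T MAT, partially purified. Run at 37 °C, pH 8.2 (Tris, KCl, MgCl2, DTT) with 2 mM MgATP. [14C]Met at five or six levels spanning (0.5–4)×KM, with two inhibitor levels (1–3 mM) and no-inhibitor controls. 10 min, HClO4 stop, phosphocellulose disc counting. Ki from replots of double-reciprocal slopes vs inhibitor concentration.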

[2] = target: S-adenosylmethionine synthase isoform type-2 (Rattus norvegicus, UniProt P18298); test: Competitive inhibitory activity against Methionine adenosyltransferase II; in short: as §1
Sequence of S-adenosylmethionine synthase isoform type-2 (P18298 whole entry, canonical isoform): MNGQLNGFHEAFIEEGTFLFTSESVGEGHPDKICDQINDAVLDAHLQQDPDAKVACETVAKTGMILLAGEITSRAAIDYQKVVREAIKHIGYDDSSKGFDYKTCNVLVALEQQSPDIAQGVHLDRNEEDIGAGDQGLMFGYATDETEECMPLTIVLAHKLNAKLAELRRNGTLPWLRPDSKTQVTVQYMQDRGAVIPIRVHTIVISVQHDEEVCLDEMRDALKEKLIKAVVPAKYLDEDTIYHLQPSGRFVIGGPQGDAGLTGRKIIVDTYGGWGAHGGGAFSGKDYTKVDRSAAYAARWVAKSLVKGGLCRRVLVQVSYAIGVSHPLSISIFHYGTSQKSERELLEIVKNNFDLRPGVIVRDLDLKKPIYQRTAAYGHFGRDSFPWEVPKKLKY

Row | Compound | Ki [1] [µM] | Ki [2] [µM]
1 | CSCC(C)C(N)C(=O)O (centres undefined) | 500 | 500
2 | CSC(C)C[C@@H](N)C(=O)O (some centres undefined) | 3200 | 2400
